The record followed here is ChEMBL document CHEMBL4477203 (J Med Chem, 2016).

Experiment [1] deals with T1, Neuropeptide Y receptor type 4 (Homo sapiens, UniProt P50391). The experiment can be described thus: Intrinsic activity at human NPY Y4 receptor expressed in HEK293 cells co-expressing CRE-Luc gene assessed as inhibition of forskolin stimulated luciferase activity after 4.5 hrs by luminescence assay relative to pancreatic polypeptide. Format: functional, cell-based. Summed up:
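HEK293 cells stably co-transfected with a CRE-controlled firefly luciferase reporter and hY4R, tested in phenol-red-free DMEM, pH 7.4. […] The maximal inhibition by PP was set to 0% activity (α = 1.0). Data are means ± SEM of at least 3 experiments in triplicate.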

In experiment [2] the target is T1, Neuropeptide Y receptor type 4. Briefly: Displacement of [3H](2R,7R)-10 from human NPY Y4 receptor expressed in CHO cells co-expressing Gqi5-mtAEQ after 90 mins in presence of sodium-free HEPES buffer by liquid scintillation counting. Format: cell-based.
The target is the same in experiment [3]. Briefly: Displacement of [3H](2R,7R)-10 from human NPY Y4 receptor expressed in CHO cells co-expressing Gqi5-mtAEQ after 90 mins in presence of L-15 medium by liquid scintillation counting. Type of experiment: cell-based. (In a radioligand displacement assay an active substance lowers the binding of a labelled ligand.)
Experiment [4] shares this target. Briefly: Binding affinity to human NPY Y4 receptor expressed in CHO cells co-expressing Gqi5-mtAEQ assessed as slow dissociation rate constant preincubated for 2 hrs followed by addition of (2R,7R)-Diaminooctanedioyl-bis(Tyr-Arg-Leu-Arg-Tyr-amide)Hexa(hydrotrifluoroacetate) by liquid scintillation counting. Conditions: tested as the 3H-labelled form. Format: cell-based.

Experiment [5] shares this target. The experiment can be described thus: Binding affinity to human NPY Y4 receptor expressed in CHO cells co-expressing Gqi5-mtAEQ assessed as unspecific binding in presence of (2R,7R)-Diaminooctanedioyl-bis(Tyr-Arg-Leu-Arg-Tyr-amide)Hexa(hydrotrifluoroacetate) by liquid scintillation counting. Type of experiment: cell-based. The settings on record: tested as the 3H-labelled form.

Experiment [6] has the same target. The experiment can be described thus: Binding affinity to human NPY Y4 receptor expressed in CHO cells co-expressing Gqi5-mtAEQ assessed as slow dissociation half life at 1.5 uM incubated for 2 hrs in presence of 200-fold excess of (2R,7R)-Diaminooctanedioyl-bis(Tyr-Arg-Leu-Arg-Tyr-amide)Hexa(hydrotrifluoroacetate) by liquid scintillation counting. Type of experiment: cell-based. Conditions: tested as the 3H-labelled form.

Each structure is given as a SMILES string.

T1 sequence (P50391 whole entry): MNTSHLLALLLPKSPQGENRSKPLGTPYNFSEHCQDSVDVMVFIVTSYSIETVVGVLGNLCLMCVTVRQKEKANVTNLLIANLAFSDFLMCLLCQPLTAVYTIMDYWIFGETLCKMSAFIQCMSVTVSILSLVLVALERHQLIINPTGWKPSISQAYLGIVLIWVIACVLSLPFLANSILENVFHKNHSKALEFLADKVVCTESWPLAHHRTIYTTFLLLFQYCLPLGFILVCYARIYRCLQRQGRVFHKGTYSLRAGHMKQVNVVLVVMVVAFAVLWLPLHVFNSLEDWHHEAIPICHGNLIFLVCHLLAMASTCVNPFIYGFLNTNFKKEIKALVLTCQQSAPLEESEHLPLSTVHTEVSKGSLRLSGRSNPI

Turning to `CCC(=O)N[C@@H](CCCC[C@H](N)C(=O)N[C@@H](Cc1ccc(O)cc1)C(=O)N[C@@H](CCCNC(=N)N)C(=O)N[C@@H](CC(C)C)C(=O)N[C@@H](CCCNC(=N)N)C(=O)N[C@@H](Cc1ccc(O)cc1)C(N)=O)C(=O)N[C@@H](Cc1ccc(O)cc1)C(=O)N[C@@H](CCCNC(=N)N)C(=O)N[C@@H](CC(C)C)C(=O)N[C@@H](CCCNC(=N)N)C(=O)N[C@@H](Cc1ccc(O)cc1)C(N)=O`, in experiment [1], the Intrinsic activity turned out to be 1. In addition, the Ki was 0.87 nM in experiment [2] and 6.3 nM in experiment [3]. Besides, the K in experiment [4] came to 0.0024 min⁻¹. Besides, the Activity in experiment [5] was found to be 10%. Besides, in experiment [6], the T1/2 was 1.36 h.

The term Ki denotes the dissociation constant of the complex between target and ligand, obtained from inhibition or displacement.
